assay: Toxicity liver stage against HepG2, at 10uM; assay type: cell-based; parameters: test concentration 10 uM, cell line HepG2-A16-CD81EGFP; conditions: human, HepG2-A16-CD81EGFP cells; read-out: INHIBITION
Summary of the method: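 Uninfected HepG2-A16-CD81EGFP cells, 3 × 10^3 per well, 1536-well, plated on prespotted compound at 10 μM final, parasite-free screening media added to match infected plates; puromycin 10 μM positive, DMSO 0.5% negative; run in parallel with 48 h PbLuc assay at 37 °C, 5% CO2; viability by CellTiter-Glo luminescence, normalized to controls.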

Row | Structure (SMILES) | cytotoxicity at 10 µM [%]
1 | CNC(=O)c1ccc(C2CN(C(=O)c3scnc3C)CCO2)nc1 (stereo not drawn) | 19.7
2 | O=C(CN1C(=O)CCNC1=O)N1CCOC(c2ccc(F)cc2)C1 (stereo not drawn) | 5.11
3 | Cc1cn2c(n1)CCC(NC(=O)COCCOc1ccccc1)C2 (stereo not drawn) | -4.44
4 | COc1ccc(CN2CCc3c(nc(-c4ccccn4)[nH]c3=O)C2)cc1 | -15.9
5 | c1cnc(N2CCC(NCc3cnc(C4CCC4)s3)CC2)nc1 | 4.24
6 | O=C(c1c[nH]nc1-c1cccc(F)c1)N1CCNC(c2ccccc2)C1 (stereo not drawn) | -3.68
7 | CCc1ccc(C(COC)NC(=O)c2ccsc2)o1 (stereo not drawn) | 1.57
8 | CC(C)Sc1ccc(N2CCN(Cc3ccccn3)CC2)nn1 | 2.11
9 | COc1cccc(C2=CCN(CCN3CCOC3=O)CC2)c1 | -7.52
10 | Cc1csc(C(=O)N2CCCC(c3[nH]ncc3S(C)(=O)=O)C2)c1 (stereo not drawn) | -3.17
11 | CC1CN(C(=O)Nc2cc(C(F)(F)F)c[nH]c2=O)CCO1 (stereo not drawn) | 3.44
12 | c1cc2c(cc1CN1CCC(Cc3noc(C4CC4)n3)CC1)OCCO2 | 14.9
13 | CCn1c(C)nnc1SCCn1cc(-c2ncc[nH]2)nn1 | -6.99
14 | Clc1ccc(CN2CCN(Cn3nccc3-c3cccnc3)CC2)s1 | 8.64
15 | COCC(=O)N[C@H](C)c1c(-c2ccc(Cl)cc2)noc1C(=O)O | 1.05
16 | Cn1cc(CC2CCN(C(=O)NCc3cccc(C#N)c3)C2)cn1 (stereo not drawn) | -12.3
17 | CN1CC[C@@H]2OC[C@H](C(=O)N(C)Cc3ccccn3)C[C@@H]2C1 | -98
18 | Cc1nc2n(n1)CC(NCc1ccc(Cl)c3cccnc13)CC2 (stereo not drawn) | -8.81
19 | CCCN1CCCn2c(nc(CNC(=O)c3nccn3C)cc2=O)C1 | 9.73
20 | Cc1cccc(CN2CCC3(CCCN(C(=O)N(C)C)C3)C2=O)n1 (stereo not drawn) | 1.44
21 | CCS(=O)(=O)N1CCCC2(COCCN(c3nnc(C)o3)C2)C1 (stereo not drawn) | 8.88

Row | Structure (SMILES) | cytotoxicity at 10 µM [%]
22 | Cc1ccc(S(=O)(=O)NC(=O)COc2cccc(C(N)=O)c2)s1 | -12.7
23 | COCC1c2nnn(C)c2CCN1C(=O)COc1ccccc1OC (stereo not drawn) | -105
24 | COc1ccc(N2CCN(C(=O)CCCc3cn[nH]c3)CC2=O)cc1 | -9.9
25 | Cn1cc(CN2CCCC23CCN(C(=O)c2cccn2C)CC3)cn1 | 2.88
26 | CCOCCS(=O)(=O)c1nnc(NCCOC)s1 | -7.18
27 | CC(C)c1nnc(CN2CCCC2C(=O)OCc2ccccc2)o1 (stereo not drawn) | 2.78
28 | CCc1ccccc1NC(=O)CCc1cnn(C)c1 | 8.66
29 | COCCN(C)C(=O)c1nc2c(s1)CCCN2c1ncccn1 | -131
30 | COCCCNC(=O)Cn1c(C)cc(=O)n2nc(-c3cccs3)nc12 | 2.05
31 | Cc1nnsc1CN1CCCC1c1nc(-c2ccccc2)no1 (stereo not drawn) | -45.8
32 | Cc1nc(C)n(CC2CCCN(CCOc3ccccc3F)C2)n1 (stereo not drawn) | -18.5
33 | O=C(c1ccc(-n2cccn2)nc1)N1CCCN(c2cccnn2)CC1 | 0.65
34 | COc1cccc(OCC(=O)N(C)c2cccnc2N(C)C)c1 | 0.102
35 | CCOC(=O)C1CN(S(=O)(=O)CC)Cc2ncn(CC)c21 (stereo not drawn) | 6.83
36 | Cc1nc(NCc2noc(C3CCCO3)n2)c2sccc2n1 (stereo not drawn) | 50.2
37 | CC(NCc1cnc(C2CCC2)s1)c1cccc(-n2ccnc2)c1 (stereo not drawn) | 4.12
38 | CC(C)Nc1nc(O)cc(C2CC(=O)N(C3CCCCC3)C2)n1 (stereo not drawn) | 4.5
39 | COCC1CN(Cc2ccsc2)Cc2cnn(C)c21 (stereo not drawn) | 5.58
40 | CCC(NC(=O)Nc1ccc(OC)c(C)c1)c1noc(C)n1 (stereo not drawn) | -12
41 | COCCN(Cc1cnn(C)c1)C(=O)C1COc2c(cccc2OC)C1 (stereo not drawn) | -11.9
42 | CS(=O)(=O)N1CCC2(CC1)CC(OCC1CCOCC1)CO2 (stereo not drawn) | 8.16

Row | Structure (SMILES) | cytotoxicity at 10 µM [%]
43 | COc1ccc(-c2ccc(C3CNCCO3)nc2)cc1 (stereo not drawn) | -8.88
44 | COc1ccc(NC(=O)N2CCCC2c2ccco2)cc1OC (stereo not drawn) | -7.07
45 | Cc1cnn(CCNCC(O)COc2c(C)ccc(C)c2C)c1 (stereo not drawn) | -8.78
46 | CN1CCc2[nH]cnc2C12CCN(C(=O)c1noc3c1CCCC3)CC2 | 8.71
47 | Clc1ccc(N2CCN(CCCN3CCCCC3)CC2)nc1 | 0.563
48 | CN1CCCC1c1cncc(C(=O)NCCN2CCCC2)n1 (stereo not drawn) | 8.6
49 | Cc1nnc(CCNC(=O)[C@H]2CNC[C@@H](C(=O)N3CCCC3)C2)s1 | -113
50 | CN(Cc1cnn(C)c1)C(CO)c1cccc(Br)c1 (stereo not drawn) | -2.86
51 | COc1cccc(-c2nc(CNCCn3cccn3)cs2)c1 | 2.43
52 | CCOc1cncc(N2CCN(c3ccccc3F)CC2)n1 | -0.0195
53 | CC(C)c1cc(NC(=O)c2ccncc2)[nH]n1 | -0.396
54 | CCCc1nc(C[S+]([O-])Cc2cn3cccc(C)c3n2)no1 (stereo not drawn) | 2.48
55 | Cc1cccc(NC2CCN(C(=O)Nc3ccccn3)CC2)n1 | -7.92
56 | CN1CCN2C(=O)N(C3CCOCC3)C[C@H]2C1 | 0.523
57 | Cc1nc(-c2ccccc2)n(CC(=O)NC2CCCC2)n1 | -0.248
58 | CC1CCC(NC(=O)CNC2(c3cccc(Br)c3)CCOCC2)CC1 (stereo not drawn) | 2.94
59 | CC(Nc1ccc(CN2CCCC2=O)cc1)C(=O)N(C)CCC#N (stereo not drawn) | 13.7
60 | CCC1=N[C@@]2(CC[C@@H]3CN(CC(=O)N(C)C)C[C@@H]32)C(=O)N1CC(C)C | 8.18
61 | CC(C)(O)c1cc(CC2(NCc3ccccc3Cl)COC2)no1 | 2.63
62 | CCCn1ncc(C(=O)NCc2n[nH]c3c2CCCCC3)c1C | 8.72
63 | c1cnc(N2C[C@H]3CCN(Cc4ccncc4)C[C@H]3C2)nc1 | -103

Row | Structure (SMILES) | cytotoxicity at 10 µM [%]
64 | CN(Cc1cn2c(n1)CN(C(=O)c1ccc[nH]1)CC2)Cc1ccco1 | -3.55
65 | CN1CCC2(Cc3ccccc3CN(C(=O)Cc3cccc(Cl)c3)C2)C1 (stereo not drawn) | 6.91
66 | Cn1nc(C#N)c2c1CN(C(=O)c1nc[nH]n1)CCC2 | -100
67 | CC(NCc1ccc(OCC(N)=O)cc1)c1ccc(Cl)cc1 (stereo not drawn) | 11.2
68 | CCN(CCS(=O)(=O)c1ccc(Cl)cc1)Cc1ccc(OC)c(OC)c1 | 31.7
69 | O=C(NCCCO)C1(CC2CC(c3ccc(F)cc3)=NO2)CCOCC1 (stereo not drawn) | 1.41
70 | CC(C)C(C(=O)N1CCCN(Cc2cscn2)CC1)n1cncn1 (stereo not drawn) | -2.1
71 | c1cnn(CC2CN(Cc3ccc(-n4ccnc4)cc3)CCO2)c1 (stereo not drawn) | -3.12
72 | CN1CCC2(CCN(CC3CCOCC3)CC2)C1=O | 6.77
73 | CC(C)Cc1nc(CN2CCOC(Cn3cccn3)C2)no1 (stereo not drawn) | -28.9
74 | CNC(=O)C(C)(C)CNC(=O)Nc1ccncc1C | -12.1
75 | Cc1ccc(C)c(C(=O)CN2C(=O)c3ccccc3CS2(=O)=O)c1 | -8.42
76 | COCC(=O)N1CCc2cccc(S(=O)(=O)N3CCN(C)CC3)c2C1 | 5.07
77 | Cc1n[nH]c2nc(-c3cccc(Cl)c3)cc(C(=O)O)c12 | -1.05
78 | CCOc1cccc(CCNC(=O)Cc2ccccc2O)n1 | -2.55
79 | Cc1ccc(CNC(=O)Nc2nccs2)cn1 | -23.8
80 | COc1ccc(OCCN(C)C(=O)c2ccc(OC)cc2O)cc1 | -143
81 | CCc1nc(-c2ccc(NC(=O)N3CCOCC3)cc2)no1 | 5.48
82 | Cc1occc1C(=O)N(CCN(C)C)Cc1ccccn1 | 7.65
83 | N#CCCN(Cc1cccnc1)C(=O)c1cccc(-n2cnnn2)c1 | 2.99

— ChEMBL document CHEMBL4513216, “Probing the Open Global Health Chemical Diversity Library for Multistage-Active Starting Points for Next-Generation Antimalarials” (ACS Infect Dis, 2020)
